From ChEMBL document CHEMBL1147263, “New cinnamylphenols from Dalbergia species with cancer chemopreventive activity” (J Nat Prod, 2003)

How the values were obtained:
[1] = Cytotoxicity against human Raji cells assessed as cell viability at 0.32 nmol after 48 hrs by trypan blue staining method; type: cell-based; conditions: read-out: Activity
How it was run: (§1)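 Raji cells grown to 10^6 cells/mL, pelleted and resuspended in RPMI 1640 + 10% FCS with 4 mM n-butyric acid, 32 pmol TPA (20 ng/mL) and test compound in DMSO (mol ratio to TPA 10–1000, i.e. 0.32–32 nmol). Incubated 48 h at 37 °C. Viability then counted on a hemocytometer with Trypan Blue. ≥60% survival required for valid EA readings.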

Raji [2] = test: Inhibition of 12-O-tetradecanoylphorbol-13-acetate-induced EBV-early antigen activation in human Raji cells assessed as EA induction at 32 nmol relative to 12-O-tetradecanoylphorbol-13-acetate; type: cell-based; design: scale not given: the % may be the effect or the level left; conditions: human gammaherpesvirus 4
How it was run: (§2)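 Raji cells at 10^6 cells/mL resuspended in RPMI 1640 + 10% FCS containing 4 mM n-butyric acid, 32 pmol TPA (20 ng/mL in DMSO) and test compound in DMSO. Incubated 48 h at 37 °C. EA-positive cells scored blind, ≥500 cells per assay. Reported as % EBV-EA activation ± SD relative to the TPA-only control (100%).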

Raji [3] = test: Inhibition of 12-O-tetradecanoylphorbol-13-acetate-induced EBV-early antigen activation in human Raji cells assessed as EA induction at 16 nmol relative to 12-O-tetradecanoylphorbol-13-acetate; type: cell-based; design: scale not given: the % may be the effect or the level left; conditions: human gammaherpesvirus 4; how it was run: as §2
Raji [4] = test: Inhibition of 12-O-tetradecanoylphorbol-13-acetate-induced EBV-early antigen activation in human Raji cells assessed as EA induction at 3.2 nmol relative to 12-O-tetradecanoylphorbol-13-acetate; type: cell-based; design: scale not given: the % may be the effect or the level left; conditions: human gammaherpesvirus 4; how it was run: as §2
Raji [5] = test: Inhibition of 12-O-tetradecanoylphorbol-13-acetate-induced EBV-early antigen activation in human Raji cells assessed as EA induction at 0.32 nmol relative to 12-O-tetradecanoylphorbol-13-acetate; type: cell-based; design: scale not given: the % may be the effect or the level left; conditions: human gammaherpesvirus 4; how it was run: as §2
[6] = Inhibition of 12-O-tetradecanoylphorbol-13-acetate-induced EBV-early antigen activation in human Raji cells assessed per 32 pmol TPA; type: cell-based, human gammaherpesvirus 4
How it was run: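 IC50 given as the mol ratio of compound to TPA giving 50% inhibition of EBV-EA activation versus the TPA-only control (32 pmol TPA = 100%). Raji cells were kept in RPMI 1640/10% FCS with 4 mM n-butyric acid and DMSO-dissolved compound at 10–1000 mol ratio, 48 h, 37 °C. EA-positive cells were counted blind, ≥500 per assay.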

[7] = Cytotoxicity against human Raji cells assessed as cell viability at 32 nmol after 48 hrs by trypan blue staining method; type: cell-based; conditions: read-out: Activity; how it was run: as §1
[8] = Cytotoxicity against human Raji cells assessed as cell viability at 16 nmol after 48 hrs by trypan blue staining method; type: cell-based; conditions: read-out: Activity; how it was run: as §1
[9] = Cytotoxicity against human Raji cells assessed as cell viability at 3.2 nmol after 48 hrs by trypan blue staining method; type: cell-based; conditions: read-out: Activity; how it was run: as §1

Row | SMILES | viability at 48 h, 0.32 nmol [1] [%] | Activity (Raji [2]) [%] | Activity (Raji [3]) [%] | Activity (Raji [4]) [%] | Activity (Raji [5]) [%] | IC50 [6] [molar ratio] | viability at 48 h, 32 nmol [7] [%] | viability at 48 h, 16 nmol [8] [%] | viability at 48 h, 3.2 nmol [9] [%]
1 | COc1c(O)cccc1/C=C/Cc1ccc(O)c(O)c1OC [DALBERATIN E] | > 80 | 0 | 16.4 | 60.3 | 82 | 209 | 70 | > 80 | > 80
2 | CC1=C(/C=C/C(C)=C/C=C/C(C)=C/C=C/C=C(C)/C=C/C=C(C)/C=C/C2=C(C)CCCC2(C)C)C(C)(C)CCC1 [BETA CAROTENE] | – | 9.1 | – | – | 100 | 400 | – | – | –
3 | COc1ccc(O)c(/C=C/Cc2ccc(O)c(OC)c2OC)c1 [DALBERATIN B] | > 80 | 0 | 31.1 | 68.3 | 91.7 | 303 | 70 | > 80 | > 80
4 | COc1ccc(C/C=C/c2cccc(O)c2OC)c(OC)c1O [DALBERATIN C] | > 80 | 0 | 20.9 | 65 | 86.7 | 223 | 60 | > 80 | > 80
5 | COc1c(O)cccc1/C=C/Cc1ccc(O)c(OC)c1OC [DALBERATIN A] | > 80 | 0 | 18.5 | 63.6 | 85.1 | 213 | 60 | > 80 | > 80
